Data from ChEMBL document CHEMBL1139290, “Design, synthesis, and pharmacological and pharmacokinetic evaluation of 3-phenyl-5-pyridyl-1,2,4-triazole derivatives as xanthine oxidoreductase inhibitors” (Bioorg Med Chem Lett, 2009).
pIC50: −log10 of the molar value.

Key:
[1] = target: Xanthine dehydrogenase/oxidase (Bos taurus, UniProt P80457); assay: Inhibition of bovine milk xanthine oxidoreductase
Outline: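 Bovine milk XO (2 mU/mL) with 15 µM xanthine in 50 mM phosphate buffer, pH 7.4, at 25 °C, with or without compound. Uric acid formation read as absorbance rise at 292 nm. Initial rate taken from 0 to 2.5 min and used for IC50.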

Rattus norvegicus [2] = assay: Reduction of uric acid level in rat serum at 0.3 mg/kg, po after 6 hrs by phosphotungstic acid method; format: functional; parameters: scale not given: the % may be the effect or the level left
Outline: (§1)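 Rats dosed orally. Blood drawn from the orbital sinus 6 h post-dose, clotted 1 h at room temperature and centrifuged. Serum uric acid measured by the phosphotungstic acid method.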

[3] = Cmax in rat at 3 mg/kg, po; format: ADME, organism-based; parameters: dose 3 mg/kg, route oral; settings: in vivo
Outline: (§2)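 Compounds given orally to rats; blood taken from the jugular vein at set times and centrifuged to plasma. Plasma aliquots were mixed with acetonitrile containing an internal standard, then centrifuged.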

[4] = Half life in rat at 3 mg/kg, po; format: ADME, organism-based; parameters: dose 3 mg/kg, route oral; settings: in vivo; outline: as §2
CYP3A4 = CYP3A4 (Homo sapiens, UniProt P08684); assay: Inhibition of human CYP3A4 at 10 uM; format: ADME
Chain of CYP3A4 (P08684 whole entry): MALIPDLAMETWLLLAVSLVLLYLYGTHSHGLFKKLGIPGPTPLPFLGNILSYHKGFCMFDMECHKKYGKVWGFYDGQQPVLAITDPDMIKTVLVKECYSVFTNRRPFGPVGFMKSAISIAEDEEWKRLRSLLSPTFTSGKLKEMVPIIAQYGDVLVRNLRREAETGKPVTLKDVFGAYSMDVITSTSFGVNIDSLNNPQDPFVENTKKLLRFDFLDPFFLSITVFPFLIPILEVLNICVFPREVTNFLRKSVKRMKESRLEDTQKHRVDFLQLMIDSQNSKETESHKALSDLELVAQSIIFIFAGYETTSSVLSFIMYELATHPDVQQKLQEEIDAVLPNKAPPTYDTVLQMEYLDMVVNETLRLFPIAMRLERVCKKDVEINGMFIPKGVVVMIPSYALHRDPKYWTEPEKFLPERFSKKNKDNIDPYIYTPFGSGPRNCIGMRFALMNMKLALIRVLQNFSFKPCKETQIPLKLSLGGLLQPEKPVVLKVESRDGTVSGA

[5] = Cmax in rat at 1 mg/kg, po; format: ADME, organism-based; parameters: dose 1 mg/kg, route oral; settings: in vivo; outline: as §2
Cytochrome P450 1A2 = target: T1, Cytochrome P450 1A2 (Homo sapiens, UniProt P05177); assay: Inhibition of human CYP1A2; format: ADME
T1 sequence (P05177 whole entry): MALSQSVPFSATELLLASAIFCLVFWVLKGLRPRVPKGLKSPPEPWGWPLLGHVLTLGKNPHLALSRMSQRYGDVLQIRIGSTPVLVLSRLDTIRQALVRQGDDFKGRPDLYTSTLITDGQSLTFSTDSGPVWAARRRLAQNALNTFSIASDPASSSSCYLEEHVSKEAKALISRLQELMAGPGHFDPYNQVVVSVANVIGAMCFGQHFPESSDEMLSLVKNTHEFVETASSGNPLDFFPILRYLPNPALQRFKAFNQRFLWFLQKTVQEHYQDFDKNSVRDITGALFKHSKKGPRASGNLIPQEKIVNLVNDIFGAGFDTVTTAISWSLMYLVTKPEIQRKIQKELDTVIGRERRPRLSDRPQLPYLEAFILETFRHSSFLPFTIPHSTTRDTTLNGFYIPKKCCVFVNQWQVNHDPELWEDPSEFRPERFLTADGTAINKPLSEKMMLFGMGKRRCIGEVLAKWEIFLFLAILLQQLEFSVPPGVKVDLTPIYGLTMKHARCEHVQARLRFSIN

Cytochrome P450 2C9 = Cytochrome P450 2C9 (Homo sapiens, UniProt P11712); assay: Inhibition of human CYP2C9; format: ADME
Chain of Cytochrome P450 2C9 (P11712 whole entry): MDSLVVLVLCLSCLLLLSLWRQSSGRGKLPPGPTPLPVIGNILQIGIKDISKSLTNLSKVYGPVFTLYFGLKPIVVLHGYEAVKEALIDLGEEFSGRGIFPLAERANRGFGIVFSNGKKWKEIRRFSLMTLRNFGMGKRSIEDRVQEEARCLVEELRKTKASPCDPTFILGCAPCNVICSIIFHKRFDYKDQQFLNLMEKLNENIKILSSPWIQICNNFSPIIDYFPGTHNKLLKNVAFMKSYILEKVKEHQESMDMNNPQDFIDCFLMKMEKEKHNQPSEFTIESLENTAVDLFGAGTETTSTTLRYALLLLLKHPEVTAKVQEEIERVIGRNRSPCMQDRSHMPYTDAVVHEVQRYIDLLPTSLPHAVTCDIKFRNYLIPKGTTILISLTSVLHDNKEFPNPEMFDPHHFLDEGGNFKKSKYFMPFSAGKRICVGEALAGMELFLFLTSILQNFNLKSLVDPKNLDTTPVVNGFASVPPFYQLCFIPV

Cytochrome P450 2C19 = Cytochrome P450 2C19 (Homo sapiens, UniProt P33261); assay: Inhibition of human CYP2C19; format: ADME
Chain of Cytochrome P450 2C19 (P33261 whole entry): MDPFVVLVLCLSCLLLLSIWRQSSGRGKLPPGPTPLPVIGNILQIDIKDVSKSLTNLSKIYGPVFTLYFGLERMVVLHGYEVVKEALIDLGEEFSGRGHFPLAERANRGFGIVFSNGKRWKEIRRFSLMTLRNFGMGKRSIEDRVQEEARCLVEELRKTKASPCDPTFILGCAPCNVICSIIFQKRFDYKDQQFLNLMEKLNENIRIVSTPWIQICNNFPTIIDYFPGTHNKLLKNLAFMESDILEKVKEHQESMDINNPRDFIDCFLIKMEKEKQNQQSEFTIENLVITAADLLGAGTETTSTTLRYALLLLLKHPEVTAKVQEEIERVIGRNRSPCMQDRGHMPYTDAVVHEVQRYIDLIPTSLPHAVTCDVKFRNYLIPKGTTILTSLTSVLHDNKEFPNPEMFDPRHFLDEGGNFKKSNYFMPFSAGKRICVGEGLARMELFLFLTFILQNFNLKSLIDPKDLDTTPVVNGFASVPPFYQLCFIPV

Cytochrome P450 2D6 = Cytochrome P450 2D6 (Homo sapiens, UniProt P10635); assay: Inhibition of human CYP2D6; format: ADME
Chain of Cytochrome P450 2D6 (P10635 whole entry): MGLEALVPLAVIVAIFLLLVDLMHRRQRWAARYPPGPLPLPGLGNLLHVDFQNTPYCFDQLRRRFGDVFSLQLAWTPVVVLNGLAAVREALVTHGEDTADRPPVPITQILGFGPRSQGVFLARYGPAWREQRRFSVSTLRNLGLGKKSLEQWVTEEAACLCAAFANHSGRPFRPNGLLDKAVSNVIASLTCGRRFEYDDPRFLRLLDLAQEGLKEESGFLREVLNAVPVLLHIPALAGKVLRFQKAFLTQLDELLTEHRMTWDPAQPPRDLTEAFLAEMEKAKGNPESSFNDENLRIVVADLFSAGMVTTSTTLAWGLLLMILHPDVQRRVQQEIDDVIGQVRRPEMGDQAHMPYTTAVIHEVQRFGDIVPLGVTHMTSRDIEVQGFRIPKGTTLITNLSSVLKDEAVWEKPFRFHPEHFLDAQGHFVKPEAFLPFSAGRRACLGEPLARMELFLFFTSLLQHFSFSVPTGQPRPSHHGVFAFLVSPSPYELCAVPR

Rattus norvegicus [6] = assay: Reduction of uric acid level in rat serum at 1 mg/kg, po after 6 hrs by phosphotungstic acid method; format: functional; parameters: scale not given: the % may be the effect or the level left; outline: as §1

Chain of Xanthine dehydrogenase/oxidase (P80457 whole entry): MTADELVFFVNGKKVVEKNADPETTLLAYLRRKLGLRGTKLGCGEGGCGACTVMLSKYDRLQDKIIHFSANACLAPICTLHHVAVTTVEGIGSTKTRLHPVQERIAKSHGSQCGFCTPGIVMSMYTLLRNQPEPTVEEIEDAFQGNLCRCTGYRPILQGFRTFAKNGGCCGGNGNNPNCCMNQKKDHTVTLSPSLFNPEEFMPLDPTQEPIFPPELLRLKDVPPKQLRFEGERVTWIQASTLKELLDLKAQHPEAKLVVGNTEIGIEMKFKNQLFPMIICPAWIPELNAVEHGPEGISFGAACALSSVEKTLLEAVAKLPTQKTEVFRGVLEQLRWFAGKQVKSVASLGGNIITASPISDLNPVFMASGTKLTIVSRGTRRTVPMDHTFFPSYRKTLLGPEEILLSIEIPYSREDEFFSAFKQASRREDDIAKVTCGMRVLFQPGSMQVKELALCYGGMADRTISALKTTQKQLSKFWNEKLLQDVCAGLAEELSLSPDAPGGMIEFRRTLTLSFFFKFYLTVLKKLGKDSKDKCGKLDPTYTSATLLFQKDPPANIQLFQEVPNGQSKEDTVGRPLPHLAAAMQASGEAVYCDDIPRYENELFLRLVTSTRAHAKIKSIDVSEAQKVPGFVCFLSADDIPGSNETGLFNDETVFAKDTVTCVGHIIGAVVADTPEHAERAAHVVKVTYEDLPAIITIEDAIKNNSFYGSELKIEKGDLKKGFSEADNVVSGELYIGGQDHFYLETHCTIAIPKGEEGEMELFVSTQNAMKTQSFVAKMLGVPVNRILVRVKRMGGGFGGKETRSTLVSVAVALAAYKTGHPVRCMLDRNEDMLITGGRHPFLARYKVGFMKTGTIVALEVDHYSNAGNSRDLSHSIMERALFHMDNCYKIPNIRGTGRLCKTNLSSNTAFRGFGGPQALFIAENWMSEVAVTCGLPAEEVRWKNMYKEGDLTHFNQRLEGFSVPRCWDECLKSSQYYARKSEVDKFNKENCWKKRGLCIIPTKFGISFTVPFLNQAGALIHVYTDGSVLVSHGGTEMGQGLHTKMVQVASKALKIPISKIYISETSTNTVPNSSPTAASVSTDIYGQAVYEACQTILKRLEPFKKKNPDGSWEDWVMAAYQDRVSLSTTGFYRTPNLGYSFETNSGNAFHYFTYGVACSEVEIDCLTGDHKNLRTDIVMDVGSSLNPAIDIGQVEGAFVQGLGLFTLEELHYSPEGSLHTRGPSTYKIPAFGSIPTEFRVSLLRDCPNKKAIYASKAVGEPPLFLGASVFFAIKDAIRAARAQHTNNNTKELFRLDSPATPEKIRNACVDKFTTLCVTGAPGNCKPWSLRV

Compound | pIC50 [1] | Activity (Rattus norvegicus [2]) [%] | inhibition at 10 µM (CYP3A4) [%] | also measured
COCOc1ccc(-c2nc(-c3ccnc(C)c3)n[nH]2)cc1C#N | 7.62 | 27 | – | –
CCOC(=O)c1cc(-c2nc(-c3ccnc(C)c3)n[nH]2)ccc1OCC(C)C | 7.70 | 42.4 | – | –
COCCOCCOc1ccc(-c2nc(-c3ccnc(C)c3)n[nH]2)cc1C#N | 7.51 | 52 | -6.7 | Cmax [3]: 712 ng/mL; half-life [4]: 58.2 min
CC(C)COc1ccc(-c2nc(-c3ccccn3)n[nH]2)cc1[N+](=O)[O-] | < 5.00 | – | – | –
Cc1cc(-c2nc(-c3ccc(OCC(C)C)c([N+](=O)[O-])c3)n[nH]2)ccn1 | 8.00 | 39.1 | 7.7 | Cmax [5]: 7.8 ng/mL
COc1cc(-c2n[nH]c(-c3ccc(OCC(C)C)c([N+](=O)[O-])c3)n2)ccn1 | < 5.00 | – | 6.4 | –
COCCOCOc1ccc(-c2nc(-c3ccnc(C)c3)n[nH]2)cc1C#N | 7.62 | 40 | 16.5 | Cmax [3]: 360 ng/mL; half-life [4]: 27 min
CCCCOCCOCCOc1ccc(-c2nc(-c3ccnc(C)c3)n[nH]2)cc1C#N | 7.59 | 10.1 | – | –
Cc1cc(-c2n[nH]c(-c3ccc(OCCOCCOCCCl)c(C#N)c3)n2)ccn1 | 7.68 | 40.7 | – | Cmax [3]: 684 ng/mL; half-life [4]: 31.2 min
Cc1cc(-c2nnc(-c3ccc(OCC(C)C)c([N+](=O)[O-])c3)[nH]2)cc(Cl)n1 | < 5.00 | – | 10.9 | –
Cc1cc(-c2nnc(-c3ccc(OCC(=O)O)c(C#N)c3)[nH]2)ccn1 | 6.96 | – | – | –
Cc1cc(-c2n[nH]c(-c3ccc(OCCO)c(C#N)c3)n2)ccn1 | 7.40 | 10.9 | – | –
COCCOc1ccc(-c2nc(-c3ccnc(C)c3)n[nH]2)cc1C#N | 7.19 | 36.5 | – | –
CC(C)COc1ccc(NC(=O)C(=O)O)cc1Cl | 5.14 | – | – | –
CC(C)COc1ccc(NC(=O)Nc2ccncc2)cc1[N+](=O)[O-] | 7.82 | -3.2 | – | –
CC(C)COc1ccc(-c2n[nH]c(-c3ccncc3)n2)cc1[N+](=O)[O-] | 8.43 | 33.7 | 80.9 | Activity (Cytochrome P450 1A2): Active; Activity (Cytochrome P450 2C9): Active; Activity (Cytochrome P450 2C19): Active; Activity (Cytochrome P450 2D6): Active; Cmax [5]: 13.8 ng/mL
Cc1cc(-c2nc(-c3ccc(OCC(C)C)c(C#N)c3)n[nH]2)ccn1 | 7.77 | 46 | 16.8 | Cmax [5]: 4.5 ng/mL; Cmax [3]: 16.7 ng/mL; half-life [4]: 22.2 min
Cc1cc(-c2n[nH]c(-c3ccc(O)c(C#N)c3)n2)ccn1 | 7.37 | -8.2 | – | –
Cc1cc(-c2nnc(-c3ccc(OCC(C)C)c(C(=O)O)c3)[nH]2)ccn1 | < 5.00 | – | – | –
CC(C)COc1ccc(-c2nc(-c3cccnc3)n[nH]2)cc1[N+](=O)[O-] | 5.23 | – | 18.2 | –
CC(C)COc1ccc(-c2nc(-c3ccnc(Cl)c3)n[nH]2)cc1[N+](=O)[O-] | – | – | 7.1 | Activity (Rattus norvegicus [6]): 40.6%
Cc1cc(-c2n[nH]c(-c3ccc(OCC4COC(C)(C)O4)c(C#N)c3)n2)ccn1 (stereo not given) | 7.22 | 27.9 | – | –
